Data from ChEMBL document CHEMBL4828711, “Development of a selective matrix metalloproteinase 13 (MMP-13) inhibitor for the treatment of Osteoarthritis” (Eur J Med Chem, 2021).
Activity calls are given as the source filed them. No cut-off for these calls is given here.

Tests used:
Interstitial collagenase = target: T1, Interstitial collagenase (Homo sapiens, UniProt P03956); assay: Inhibition of recombinant human MMP1 using QXL520-gamma-Abu-Pro-Cha-Abu-Smc-His-Ala-Dab(5-FAM)-Ala-Lys-NH2 as substrate measured every 5 mins for 2 hrs by FRET assay
T1 sequence (P03956 whole entry): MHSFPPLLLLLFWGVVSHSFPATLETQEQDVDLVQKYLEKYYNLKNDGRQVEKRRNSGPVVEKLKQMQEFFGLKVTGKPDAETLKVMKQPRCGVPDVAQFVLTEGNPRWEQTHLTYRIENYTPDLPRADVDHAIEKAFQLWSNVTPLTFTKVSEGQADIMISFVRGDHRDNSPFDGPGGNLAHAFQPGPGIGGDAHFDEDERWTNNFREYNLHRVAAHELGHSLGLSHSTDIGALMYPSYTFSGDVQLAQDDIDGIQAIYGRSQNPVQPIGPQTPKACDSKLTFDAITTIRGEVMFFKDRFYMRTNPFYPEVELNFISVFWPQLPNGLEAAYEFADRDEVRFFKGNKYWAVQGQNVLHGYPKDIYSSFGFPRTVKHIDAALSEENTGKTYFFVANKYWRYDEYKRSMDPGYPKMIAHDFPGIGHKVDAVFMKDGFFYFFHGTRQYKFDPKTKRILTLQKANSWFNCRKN
How it was run: (§1)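 FRET assay with the catalytic domain of recombinant human MMP and a 5-FAM/QXL520 peptide substrate. Buffer was HEPES pH 7.5 with CaCl2, 0.01% Brij-35, 0.1 mg/ml BSA and 5% DMSO. Enzyme and compound were preincubated 10 min, then substrate was added. Fluorescence (ex 490/em 520 nm) was read every 5 min for 2 h at room temperature, and the initial linear slope was used. Curves had 12 doses, 3-fold dilutions from 100 μM, run in duplicate and averaged.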

Rattus norvegicus [1] = assay: Chondro-protective activity in MIA-induced Sprague-Dawley rat osteoarthritis model assessed as reduction in proteoglycan loss on MTP at 1 mg, ia administered once per week for 3 weeks starting from 5 days post MIA treatment and measured after 26 days post MIA injection; assay type: functional; parameters: scale not given: the % may be the effect or the level left
How it was run: (§2)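 Male Sprague-Dawley rats (175–200 g) received 2 mg MIA in 40 μl into the right knee. Saline suspensions were given intra-articularly on days 5, 12 and 19, with 8 rats per group and 5 naive rats. Right knees were taken on day 26, then formalin-fixed, decalcified, paraffin-sectioned and toluidine blue-stained. A veterinary pathologist scored cell loss (area without viable chondrocytes), proteoglycan loss (staining intensity), bone resorption and osteophytes. Statistics were ANOVA or Kruskal-Wallis with post-tests versus vehicle.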

Stromelysin-1 = Stromelysin-1 (Homo sapiens, UniProt P08254); assay: Inhibition of recombinant human MMP3 using QXL520-gamma-Abu-Pro-Cha-Abu-Smc-His-Ala-Dab(5-FAM)-Ala-Lys-NH2 as substrate measured every 5 mins for 2 hrs by FRET assay; how it was run: as §1
Stromelysin-1, sequence (P08254 whole entry): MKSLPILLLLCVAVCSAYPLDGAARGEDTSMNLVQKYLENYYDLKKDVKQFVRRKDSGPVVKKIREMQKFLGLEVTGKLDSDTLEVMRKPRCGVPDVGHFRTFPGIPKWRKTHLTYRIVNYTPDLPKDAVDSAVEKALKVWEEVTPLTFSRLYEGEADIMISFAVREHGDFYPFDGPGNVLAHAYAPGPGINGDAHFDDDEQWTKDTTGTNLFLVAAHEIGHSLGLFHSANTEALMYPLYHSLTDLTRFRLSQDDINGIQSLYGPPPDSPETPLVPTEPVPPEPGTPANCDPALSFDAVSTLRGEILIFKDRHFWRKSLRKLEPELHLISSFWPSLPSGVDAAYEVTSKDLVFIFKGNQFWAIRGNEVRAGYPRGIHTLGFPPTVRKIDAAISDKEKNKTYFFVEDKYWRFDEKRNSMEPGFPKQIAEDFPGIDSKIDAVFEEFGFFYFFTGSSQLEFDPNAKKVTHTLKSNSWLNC

[2] = target: Matrix metalloproteinase-9 (Homo sapiens, UniProt P14780); assay: Inhibition of recombinant human MMP9 using QXL520-gamma-Abu-Pro-Cha-Abu-Smc-His-Ala-Dab(5-FAM)-Ala-Lys-NH2 as substrate measured every 5 mins for 2 hrs by FRET assay; how it was run: as §1
Matrix metalloproteinase-9, sequence (P14780 whole entry): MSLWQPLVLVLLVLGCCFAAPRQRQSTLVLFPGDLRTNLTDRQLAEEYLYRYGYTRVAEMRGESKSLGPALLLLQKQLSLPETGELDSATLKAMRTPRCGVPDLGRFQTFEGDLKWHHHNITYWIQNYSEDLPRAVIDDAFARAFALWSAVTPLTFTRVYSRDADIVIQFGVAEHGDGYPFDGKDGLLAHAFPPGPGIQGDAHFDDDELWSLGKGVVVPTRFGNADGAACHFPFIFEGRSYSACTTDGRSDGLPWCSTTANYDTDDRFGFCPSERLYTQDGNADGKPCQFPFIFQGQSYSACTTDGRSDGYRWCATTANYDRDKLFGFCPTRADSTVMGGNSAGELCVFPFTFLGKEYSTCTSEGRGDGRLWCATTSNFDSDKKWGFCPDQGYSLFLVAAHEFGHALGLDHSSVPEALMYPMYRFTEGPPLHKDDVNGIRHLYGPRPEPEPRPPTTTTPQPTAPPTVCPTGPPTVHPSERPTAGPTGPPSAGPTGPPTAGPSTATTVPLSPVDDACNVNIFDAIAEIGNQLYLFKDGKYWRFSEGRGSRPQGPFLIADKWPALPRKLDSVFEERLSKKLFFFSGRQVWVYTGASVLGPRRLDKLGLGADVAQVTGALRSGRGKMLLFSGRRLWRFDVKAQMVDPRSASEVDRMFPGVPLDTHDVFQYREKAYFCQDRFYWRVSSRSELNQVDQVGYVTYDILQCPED

[3] = Stability in rat liver microsomes assessed as parent compound remaining at 1 uM measured after 60 mins in presence of NADPH by LC-MS/MS analysis; assay type: ADME, Microsome; conditions: read-out: Stability
How it was run: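 Compound at 1 μM was incubated with 0.3 mg/ml rat liver microsomes in 100 mM potassium phosphate pH 7.4 with 2 mM NADPH and 3 mM MgCl2, in duplicate at 37 °C for 60 min. A control without NADPH was run alongside. Samples at 0 and 60 min were quenched in cold acidified acetonitrile with internal standards, and percent parent remaining was measured by LC-MS/MS.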

Neutrophil collagenase = Neutrophil collagenase (Homo sapiens, UniProt P22894); assay: Inhibition of recombinant human MMP8 using QXL520-gamma-Abu-Pro-Cha-Abu-Smc-His-Ala-Dab(5-FAM)-Ala-Lys-NH2 as substrate measured every 5 mins for 2 hrs by FRET assay; how it was run: as §1
Neutrophil collagenase, sequence (P22894 whole entry): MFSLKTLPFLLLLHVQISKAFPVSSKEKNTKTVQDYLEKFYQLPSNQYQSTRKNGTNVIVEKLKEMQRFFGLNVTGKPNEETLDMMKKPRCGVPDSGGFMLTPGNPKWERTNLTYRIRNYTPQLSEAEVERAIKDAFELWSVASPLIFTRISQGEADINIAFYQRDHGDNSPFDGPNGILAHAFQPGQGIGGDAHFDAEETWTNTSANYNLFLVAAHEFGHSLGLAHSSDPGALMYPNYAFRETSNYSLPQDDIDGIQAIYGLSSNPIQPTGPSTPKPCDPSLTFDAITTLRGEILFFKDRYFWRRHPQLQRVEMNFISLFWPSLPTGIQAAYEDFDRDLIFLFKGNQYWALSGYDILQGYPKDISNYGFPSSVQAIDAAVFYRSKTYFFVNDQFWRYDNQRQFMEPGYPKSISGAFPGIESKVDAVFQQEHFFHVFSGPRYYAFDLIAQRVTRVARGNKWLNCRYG

[4] = target: Macrophage metalloelastase (Homo sapiens, UniProt P39900); assay: Inhibition of recombinant human MMP12 using QXL520-gamma-Abu-Pro-Cha-Abu-Smc-His-Ala-Dab(5-FAM)-Ala-Lys-NH2 as substrate measured every 5 mins for 2 hrs by FRET assay; how it was run: as §1
Macrophage metalloelastase, sequence (P39900 whole entry): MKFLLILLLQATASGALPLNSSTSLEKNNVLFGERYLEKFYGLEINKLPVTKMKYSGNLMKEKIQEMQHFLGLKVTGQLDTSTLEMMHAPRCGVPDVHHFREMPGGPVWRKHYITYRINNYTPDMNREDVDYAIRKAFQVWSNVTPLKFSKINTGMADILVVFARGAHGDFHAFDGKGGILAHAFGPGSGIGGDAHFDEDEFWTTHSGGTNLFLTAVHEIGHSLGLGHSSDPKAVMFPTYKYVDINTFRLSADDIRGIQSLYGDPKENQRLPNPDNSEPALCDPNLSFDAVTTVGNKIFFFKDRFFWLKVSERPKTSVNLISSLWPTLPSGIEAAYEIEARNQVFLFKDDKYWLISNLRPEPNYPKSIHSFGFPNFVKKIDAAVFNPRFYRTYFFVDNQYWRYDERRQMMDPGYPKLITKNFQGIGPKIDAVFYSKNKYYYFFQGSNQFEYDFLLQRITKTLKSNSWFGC

Matrilysin = target: T2, Matrilysin (Homo sapiens, UniProt P09237); assay: Inhibition of recombinant human MMP7 using QXL520-gamma-Abu-Pro-Cha-Abu-Smc-His-Ala-Dab(5-FAM)-Ala-Lys-NH2 as substrate measured every 5 mins for 2 hrs by FRET assay; how it was run: as §1
T2 sequence (P09237 whole entry): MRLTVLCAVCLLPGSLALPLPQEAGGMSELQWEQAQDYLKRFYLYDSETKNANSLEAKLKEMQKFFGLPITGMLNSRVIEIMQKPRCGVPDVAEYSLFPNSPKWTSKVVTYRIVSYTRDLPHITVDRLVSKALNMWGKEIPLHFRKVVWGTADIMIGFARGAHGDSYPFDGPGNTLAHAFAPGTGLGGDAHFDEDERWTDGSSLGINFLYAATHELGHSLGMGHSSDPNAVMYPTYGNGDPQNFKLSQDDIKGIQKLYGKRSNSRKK

[5] = target: 72 kDa type IV collagenase (Homo sapiens, UniProt P08253); assay: Inhibition of recombinant human MMP2 using QXL520-gamma-Abu-Pro-Cha-Abu-Smc-His-Ala-Dab(5-FAM)-Ala-Lys-NH2 as substrate measured every 5 mins for 2 hrs by FRET assay; how it was run: as §1
72 kDa type IV collagenase, sequence (P08253 whole entry): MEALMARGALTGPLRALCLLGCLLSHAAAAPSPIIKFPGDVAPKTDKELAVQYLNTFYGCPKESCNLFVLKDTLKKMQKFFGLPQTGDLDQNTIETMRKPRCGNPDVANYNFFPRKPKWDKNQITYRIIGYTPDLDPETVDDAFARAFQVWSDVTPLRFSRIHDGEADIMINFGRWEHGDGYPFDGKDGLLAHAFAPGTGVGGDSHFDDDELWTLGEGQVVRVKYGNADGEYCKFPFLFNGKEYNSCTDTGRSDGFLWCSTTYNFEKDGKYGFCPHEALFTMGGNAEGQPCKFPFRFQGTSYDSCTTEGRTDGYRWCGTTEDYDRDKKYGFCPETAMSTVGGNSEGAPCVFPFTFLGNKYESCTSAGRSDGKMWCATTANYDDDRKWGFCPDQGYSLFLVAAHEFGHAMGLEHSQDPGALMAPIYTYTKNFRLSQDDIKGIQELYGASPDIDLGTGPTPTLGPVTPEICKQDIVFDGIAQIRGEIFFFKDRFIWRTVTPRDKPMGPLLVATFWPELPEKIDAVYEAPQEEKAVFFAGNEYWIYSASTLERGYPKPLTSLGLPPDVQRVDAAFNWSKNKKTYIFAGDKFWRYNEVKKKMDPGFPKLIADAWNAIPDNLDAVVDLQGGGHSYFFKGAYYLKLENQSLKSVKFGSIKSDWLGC

[6] = target: Matrix metalloproteinase-14 (Homo sapiens, UniProt P50281); assay: Inhibition of recombinant human MMP14 using QXL520-gamma-Abu-Pro-Cha-Abu-Smc-His-Ala-Dab(5-FAM)-Ala-Lys-NH2 as substrate measured every 5 mins for 2 hrs by FRET assay; how it was run: as §1
Rattus norvegicus [7] = assay: Chondro-protective activity in MIA-induced Sprague-Dawley rat osteoarthritis model assessed as reduction in proteoglycan loss on LTP at 1 mg, ia administered once per week for 3 weeks starting from 5 days post MIA treatment and measured after 26 days post MIA injection; assay type: functional; parameters: scale not given: the % may be the effect or the level left; how it was run: as §2
Stromelysin-2 = Stromelysin-2 (Homo sapiens, UniProt P09238); assay: Inhibition of recombinant human MMP10 using QXL520-gamma-Abu-Pro-Cha-Abu-Smc-His-Ala-Dab(5-FAM)-Ala-Lys-NH2 as substrate measured every 5 mins for 2 hrs by FRET assay
Stromelysin-2, sequence (P09238 whole entry): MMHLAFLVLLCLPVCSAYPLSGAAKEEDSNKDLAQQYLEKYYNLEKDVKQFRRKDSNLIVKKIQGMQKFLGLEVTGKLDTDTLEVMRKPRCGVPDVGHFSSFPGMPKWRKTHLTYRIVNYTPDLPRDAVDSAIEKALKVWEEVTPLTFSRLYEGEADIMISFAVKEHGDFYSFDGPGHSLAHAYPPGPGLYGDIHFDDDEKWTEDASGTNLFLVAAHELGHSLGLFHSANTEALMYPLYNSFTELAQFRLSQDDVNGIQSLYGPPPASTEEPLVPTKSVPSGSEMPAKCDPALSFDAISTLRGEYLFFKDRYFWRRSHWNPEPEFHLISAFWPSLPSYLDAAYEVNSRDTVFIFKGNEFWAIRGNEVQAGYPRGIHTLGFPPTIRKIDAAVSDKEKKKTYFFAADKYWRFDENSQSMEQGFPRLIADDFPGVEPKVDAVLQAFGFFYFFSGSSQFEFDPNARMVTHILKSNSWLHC

Collagenase 3 [8] = target: T3, Collagenase 3 (Homo sapiens, UniProt P45452); assay: Inhibition of recombinant human MMP13 using QXL520-gamma-Abu-Pro-Cha-Abu-Smc-His-Ala-Dab(5-FAM)-Ala-Lys-NH2 as substrate measured every 5 mins for 2 hrs by FRET assay
How it was run: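 Catalytic domain of human recombinant MMP-13. Buffer: HEPES pH 7.5, CaCl2, 0.01% Brij-35, 0.1 mg/ml BSA and 5% DMSO. Compound was preincubated with enzyme for 10 min before substrate addition. Fluorescence (ex 490, em 520 nm) was read at room temperature. IC50 came from initial linear slopes over 12 doses, 3-fold dilutions from 100 μM, in duplicate, reported as the mean.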

Rattus norvegicus [9] = assay: Chondro-protective activity in MIA-induced Sprague-Dawley rat osteoarthritis model assessed as reduction in cell loss on lateral tibial plateau at 1 mg, ia administered once per week for 3 weeks starting from 5 days post MIA treatment and measured after 26 days post MIA injection; assay type: functional; parameters: scale not given: the % may be the effect or the level left; how it was run: as §2
Rattus norvegicus [10] = assay: Chondro-protective activity in MIA-induced Sprague-Dawley rat osteoarthritis model assessed as reduction in proteoglycan loss on LFC at 1 mg, ia administered once per week for 3 weeks starting from 5 days post MIA treatment and measured after 26 days post MIA injection; assay type: functional; parameters: scale not given: the % may be the effect or the level left; how it was run: as §2
Collagenase 3 [11] = target: T3, Collagenase 3; assay: Inhibition of MMP13 (unknown origin); how it was run: as §1
[12] = Stability in rat liver microsomes; assay type: ADME, Microsome
How it was run: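 Rat liver microsomes at 0.3 mg/ml protein with 1 μM compound, in 100 mM potassium phosphate pH 7.4, 2 mM NADPH, 3 mM MgCl2. Incubated in duplicate for 60 min at 37 °C with shaking, with a duplicate NADPH-free control. Sampled at T=0 and 60 min into cold acidified acetonitrile with internal standards. Percent parent remaining measured by LC-MS/MS (ESI, MRM).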

Rattus norvegicus [13] = assay: Chondro-protective activity in MIA-induced Sprague-Dawley rat osteoarthritis model assessed as reduction of cell loss at 0.06 mg, ia administered once per week for 3 weeks starting from 5 days post MIA treatment and measured after 26 days post MIA injection; assay type: functional, organism-based; how it was run: as §2
Rattus norvegicus [14] = assay: Chondro-protective activity in MIA-induced Sprague-Dawley rat osteoarthritis model assessed as reduction of bone resorption in tibia at 0.06 mg, ia administered once per week for 3 weeks starting from 5 days post MIA treatment and measured after 26 days post MIA injection; assay type: functional; parameters: scale not given: the % may be the effect or the level left; how it was run: as §2
Rattus norvegicus [15] = assay: Chondro-protective activity in MIA-induced Sprague-Dawley rat osteoarthritis model assessed as reduction of bone resorption in medial femoral condyle at 0.06 mg, ia administered once per week for 3 weeks starting from 5 days post MIA treatment and measured after 26 days post MIA injection; assay type: functional; parameters: scale not given: the % may be the effect or the level left; how it was run: as §2
Rattus norvegicus [16] = assay: Chondro-protective activity in MIA-induced Sprague-Dawley rat osteoarthritis model assessed as reduction of osteophyte score at 0.06 mg, ia administered once per week for 3 weeks starting from 5 days post MIA treatment and measured after 26 days post MIA injection; assay type: functional; parameters: scale not given: the % may be the effect or the level left; how it was run: as §2
Rattus norvegicus [17] = assay: Chondro-protective activity in MIA-induced Sprague-Dawley rat osteoarthritis model assessed as reduction of bone resorption in lateral femoral condyle at 0.06 mg, ia administered once per week for 3 weeks starting from 5 days post MIA treatment and measured after 26 days post MIA injection; assay type: functional; parameters: scale not given: the % may be the effect or the level left; how it was run: as §2

`[2H]C([2H])(NC(=O)c1cc(C(=O)NCc2ccc(F)c(C)c2)ncn1)c1ccc(C(=O)O)cc1` gave an IC50 (Interstitial collagenase) greater than 100 µM, an Activity (Rattus norvegicus [1]) of 15% and an IC50 (Stromelysin-1) greater than 100 µM. It also gave an IC50 [2] of 74 µM, a remaining at 1 h, 1 µM [3] of 99% and an IC50 (Neutrophil collagenase) of 98 µM. For the same compound, the IC50 [4] was greater than 100 µM, the IC50 (Matrilysin) was greater than 100 µM and the IC50 [5] was greater than 100 µM. It also gave an IC50 [6] greater than 100 µM, an Activity (Rattus norvegicus [7]) of 15% and an IC50 (Stromelysin-2) of 1 µM. It also gave an IC50 (Collagenase 3 [8]) of 0.0048 µM, an Activity (Rattus norvegicus [9]) of 8% and an Activity (Rattus norvegicus [10]) of 15%.

`C[C@@H](NC(=O)c1cc(C(=O)NCc2ccc(-c3nnn[nH]3)cc2)ncn1)c1ccccc1` showed an IC50 (Collagenase 3 [11]) greater than 0.1 µM.

In the case of `Cc1cc(CNC(=O)c2cc(C(=O)NCc3ccc(C(=O)O)cc3)ncn2)ccc1F`, the remaining at 1 h, 1 µM [3] is reported as 90%.

For `C[C@H](NC(=O)c1cc(C(=O)NCc2ccc(-c3nnn[nH]3)cc2)ncn1)c1ccccc1`, the IC50 (Collagenase 3 [11]) was less than 0.01 µM.

In the case of `Cc1cc(CNC(=O)c2cc(C(=O)NCc3ccc(F)c(C)c3)ncn2)ccc1F`, the Stability [12] is reported as 0.6%.

With `C[C@]12C=CC(=O)C=C1CC[C@H]1[C@@H]3C[C@@H](O)[C@](O)(C(=O)CO)[C@@]3(C)C[C@H](O)[C@@]12F` [TRIAMCINOLONE] the Activity (Rattus norvegicus [13]) was “inactive”, the Activity (Rattus norvegicus [14]) was 34% and the Activity (Rattus norvegicus [15]) was 49%. For the same compound, the Activity (Rattus norvegicus [16]) was 40% and the Activity (Rattus norvegicus [17]) was 49%.
